Columns and labels:
[1] = Inhibition glucose-6-phosphate hydrolysis in highly intact microsomal preparations obtained from livers of 20-h fasted rats.; assay type: functional, microsomes, Rattus norvegicus, Liver, Microsome
Procedure, shortened: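 Male Wistar rats (160-180 g), fasted 20 h; liver microsomes by differential centrifugation, intactness usually above 97% (1 mM mannose 6-phosphate). 100 μg protein, 1 mM glucose 6-phosphate, 250 mM sucrose/50 mM HEPES pH 7.0, 10 min, 22 °C, compound 0.1-1000 μM (MeOH stock). Phosphate read at 630 nm, background-corrected; IC50 by nonlinear least-squares; at least two experiments.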

Rattus norvegicus [2] = organism: Rattus norvegicus; assay: Percent inhibition against glucose-6-phosphate hydrolysis in highly intact microsomal preparations obtained from livers of 20-h fasted rats at 1 mM; assay type: functional, microsomes; conditions: Liver, Microsome
Procedure, shortened: (§1)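 Intact microsomes from 20-h-fasted male Wistar rat liver; 100 μg protein incubated 10 min at 22 °C with 1 mM glucose 6-phosphate in pH 7.0 sucrose/HEPES buffer, ≤1.25% methanol. Released phosphate measured colorimetrically at 630 nm after background subtraction. Percent inhibition versus vehicle control; representative of at least two independent experiments.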

Rattus norvegicus [3] = organism: Rattus norvegicus; assay: Percent inhibition against glucose-6-phosphate hydrolysis in highly intact microsomal preparations obtained from livers of 20-h fasted rats at 0.23 mM; assay type: functional, microsomes; conditions: Liver, Microsome; procedure, shortened: as §1
Rattus norvegicus [4] = organism: Rattus norvegicus; assay: Percent inhibition against glucose-6-phosphate hydrolysis in highly intact microsomal preparations obtained from livers of 20-h fasted rats at 0.25 mM; assay type: functional, microsomes; conditions: Liver, Microsome; procedure, shortened: as §1

IC50 [1] [µM]	Structure (SMILES)	further results
380	O=C(/C=C/c1ccsc1)O[C@@H]1C[C@](O)(C(=O)O)C[C@@H](O)[C@H]1O	–
31	O=C(/C=C/c1ccc(O)cc1)O[C@@H]1C[C@](OCCCc2ccccc2)(C(=O)O)C[C@@H](O)[C@H]1O	–
–	O=C(/C=C/c1ccc(O)c(O)c1)O[C@@H]1C[C@@](O)(C(=O)O)[C@H](O)[C@@H](O)[C@H]1O	inhibition (Rattus norvegicus [2]): 10%
2.5	O=C(/C=C/c1ccc(O)cc1)O[C@@H]1C[C@](OCCCc2ccc(Cl)cc2)(C(=O)O)C[C@@H](O)[C@H]1O	–
110	O=C(/C=C/c1ccc(O)cc1)O[C@@H]1C[C@](OCc2cccs2)(C(=O)O)C[C@@H](O)[C@H]1O	–
–	COC(=O)[C@]1(O)C[C@@H](O)[C@@H](O)[C@H](OC(=O)/C=C/c2ccc(O)c(O)c2)C1	inhibition (Rattus norvegicus [2]): 50%
41	CC(C)CCC(=O)O[C@@H]1C[C@](OCCCc2ccc(Cl)cc2)(C(=O)O)C[C@@H](O)[C@H]1O	–
–	O=C(/C=C/c1ccc(O)cc1)O[C@@H]1C[C@H](C(=O)O)C[C@@H](O)[C@H]1O	inhibition (Rattus norvegicus [3]): 50%
85	O=C(/C=C/c1ccc(O)cc1)O[C@@H]1C[C@](OCCCCc2ccc(Cl)cc2)(C(=O)O)C[C@@H](O)[C@H]1O	–
250	O=C(/C=C/c1ccc(O)cc1)O[C@@H]1C[C@](O)(C(=O)O)C[C@@H](O)[C@H]1O	–
> 1000	O=C(/C=C/c1cccnc1)O[C@@H]1C[C@](O)(C(=O)O)C[C@@H](O)[C@H]1O	–
21	O=C(/C=C/c1ccc(O)cc1)O[C@@H]1C[C@](OCc2ccc(-c3ccccc3)cc2)(C(=O)O)C[C@@H](O)[C@H]1O	–
–	O=C(/C=C/c1ccc(O)cc1)O[C@@H]1CC(C(=O)O)=C[C@@H](O)[C@H]1O	inhibition (Rattus norvegicus [4]): 50%
12	O=C(COc1ccccc1)O[C@@H]1C[C@](OCCCc2ccc(Cl)cc2)(C(=O)O)C[C@@H](O)[C@H]1O	–
230	O=C(/C=C/c1ccc(O)c(O)c1)O[C@@H]1C[C@](O)(C(=O)O)C[C@@H](O)[C@H]1O [CHLOROGENIC ACID]	–
4.5	O=C(O[C@@H]1C[C@](OCCCc2ccc(Cl)cc2)(C(=O)O)C[C@@H](O)[C@H]1O)c1snnc1-c1ccccc1	–
–	CCO[C@@]1(C(=O)O)C[C@@H](O)[C@@H](O)[C@H](OC(=O)/C=C/c2ccc(O)cc2)C1	inhibition (Rattus norvegicus [2]): 38%
47	COc1cccc(CO[C@@]2(C(=O)O)C[C@@H](O)[C@@H](O)[C@H](OC(=O)/C=C/c3ccc(O)cc3)C2)c1	–
280	CO[C@@]1(C(=O)O)C[C@@H](O)[C@@H](O)[C@H](OC(=O)/C=C/c2ccc(O)cc2)C1	–
–	O=C(/C=C/c1ccc(O)cc1)O[C@@H]1C[C@H](C(=O)O)CC[C@H]1O	inhibition (Rattus norvegicus [2]): 20%
1.3	C=Cc1ccc(C(=O)O[C@@H]2C[C@](OCCCc3ccc(Cl)cc3)(C(=O)O)C[C@@H](O)[C@H]2O)cc1	–
190	O=C(/C=C/c1ccc(O)cc1)O[C@@H]1C[C@](OCc2ccccc2)(C(=O)O)C[C@@H](O)[C@H]1O	–
680	O=C(CCc1ccc(O)c(O)c1)O[C@@H]1C[C@](O)(C(=O)O)C[C@@H](O)[C@H]1O	–
–	O=C(/C=C/c1ccc(O)cc1)O[C@@H]1C[C@](O)(C(=O)O)[C@@H](O)[C@@H](O)[C@H]1O	inhibition (Rattus norvegicus [2]): 30%
310	O=C(/C=C/c1ccc(O)c(O)c1O)O[C@@H]1C[C@](O)(C(=O)O)C[C@@H](O)[C@H]1O	–
230	C#CCO[C@@]1(C(=O)O)C[C@@H](O)[C@@H](O)[C@H](OC(=O)/C=C/c2ccc(O)cc2)C1	–
8.9	O=C(O[C@@H]1C[C@](OCCCc2ccc(Cl)cc2)(C(=O)O)C[C@@H](O)[C@H]1O)C1CCCCC1	–
–	O=C(/C=C/c1ccc(O)cc1)N[C@@H]1CC(C(=O)O)=C[C@@H](O)[C@H]1O	inhibition (Rattus norvegicus [2]): 15%
